Measurements: ChEMBL document CHEMBL1126705, “16 beta-([18F]fluoro)estrogens: systematic investigation of a new series of fluorine-18-labeled estrogens as potential imaging agents for estrogen-receptor-positive breast tumors” (J Med Chem, 1993)

How the values were obtained:
Rattus norvegicus [1] = assay: Tested in vivo for the biodistribution in rat fat at 1 hour after intravenous dose of 50 microCi of drug in 10%ethanol saline; format: ADME, organism-based, Adipose tissue
Procedure, shortened: (§1)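 Ether-anesthetized 25-day-old female Sprague-Dawley rats (~40–53 g) got the [18F] tracer in 10% ethanol saline via femoral vein. Rats were decapitated at 1 or 3 h, and blood and organs were weighed and gamma-counted. Values are % injected dose/g as mean ± SD, n = 5 per time point.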

Rattus norvegicus [2] = assay: Tested in vivo for the biodistribution in rat uterus/blood after 3 hours following an intravenous dose of 50 microCi of drug in 10%ethanol saline; format: ADME, organism-based
Procedure, shortened: (§2)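 Female Sprague-Dawley rats, 25 days old (~40–53 g), ether-anesthetized, given the 18F-labeled estrogen iv via femoral vein in 10% ethanol saline. […] Others were sacrificed by decapitation at 1 or 3 h. Blood and organs were excised, weighed and gamma counted as % injected dose/g, mean ± SD, typically n = 5 (4–6).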

Rattus norvegicus [3] = assay: Tested in vivo for the biodistribution in rat kidney after 3 hours following an intravenous dose of 50 microCi of drug in 10%ethanol saline; format: ADME, organism-based; procedure, shortened: as §1
Rattus norvegicus [4] = assay: Tested in vivo for the biodistribution in rat ovaries at 1 hour after intravenous dose of 50 microCi of drug in 10%ethanol saline; format: ADME, organism-based, Female gonad
Procedure, shortened: (§3)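 Immature (25-day-old) female Sprague-Dawley rats, ether-anesthetized, given the fluorine-18-labeled estrogen by femoral vein injection in 10% ethanol saline. […] Other groups were killed by decapitation at 1 or 3 h. Blood and organs were weighed and gamma-counted. Data are % injected dose/g, mean ± SD, typically n = 5 per group.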

[5] = Partition coefficient (logP); format: physicochemical; conditions: octanol/water
Procedure, shortened: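 Octanol/water log P estimated from log k'w measured by reversed-phase HPLC (Minick method) on a C8 silica column.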

[6] = (§4) Tested in vivo for the biodistribution in rat fat after 3 hours following an intravenous dose of 50 microCi of drug in 10%ethanol saline; parameters: species or system Adipose tissue; procedure, shortened: as §1
[7] = target: T1, Estrogen receptor (Rattus norvegicus) (UniProt P06211+Q62986)
Rattus norvegicus [8] = assay: Tested in vivo for the biodistribution in rat uterus/muscle after 3 hours following an intravenous dose of 50 microCi of drug in 10%ethanol saline; format: ADME, organism-based, Muscle tissue; procedure, shortened: as §2
Rattus norvegicus [9] = assay: Tested in vivo for the biodistribution in rat kidney at 1 hour after intravenous dose of 50 microCi of drug in 10%ethanol saline; format: ADME, organism-based; procedure, shortened: as §1
Rattus norvegicus [10] = assay: Tested in vivo for the biodistribution in rat liver at 1 hour after intravenous dose of 50 microCi of drug in 10%ethanol saline; format: ADME, organism-based; procedure, shortened: as §3
Rattus norvegicus [11] = assay: Tested in vivo for the biodistribution in rat thymus at 1 hour after intravenous dose of 50 microCi of the drug and 15 ug of estradiol; format: ADME, organism-based; procedure, shortened: as §3
[12] = target: T1, Estrogen receptor (Rattus norvegicus); remark: listed apart in the source
Rattus norvegicus [13] = assay: Tested in vivo for the biodistribution in blood of female rat at 1 hour after intravenous dose of 50 microCi of drug in 10%ethanol saline; format: ADME, organism-based; procedure, shortened: as §1
Rattus norvegicus [14] = assay: Tested in vivo for the biodistribution in rat bone at 1 hour after intravenous dose of 50 microCi of the drug and 15 ug of estradiol; format: ADME, organism-based, Bone element
Rattus norvegicus [15] = assay: Tested in vivo for the biodistribution in rat ovaries at 1 hour after intravenous dose of 50 microCi of the drug and 15 ug of estradiol; format: ADME, organism-based, Female gonad; procedure, shortened: as §3
Rattus norvegicus [16] = assay: Tested in vivo for the biodistribution in rat uterus after 3 hours following an intravenous dose of 50 microCi of drug in 10%ethanol saline; format: ADME, organism-based; procedure, shortened: as §3
Rattus norvegicus [17] = assay: Tested in vivo for the biodistribution in rat kidney at 1 hour after intravenous dose of 50 microCi of the drug and 15 u g of estradiol; format: ADME, organism-based; procedure, shortened: as §3
Rattus norvegicus [18] = assay: Tested in vivo for the biodistribution in blood of female rat after 3 hours following an intravenous dose of 50 microCi of drug in 10%ethanol saline; format: ADME, organism-based; procedure, shortened: as §1
Rattus norvegicus [19] = assay: Tested in vivo for the biodistribution in rat liver at 1 hour after intravenous dose of 50 microCi of the drug and 15 u g of estradiol; format: ADME, organism-based; procedure, shortened: as §3
Rattus norvegicus [20] = assay: Tested in vivo for the biodistribution in rat bone at 1 hour after intravenous dose of 50 microCi of drug in 10%ethanol saline; format: ADME, organism-based, Bone element; procedure, shortened: as §1
[21] = target: T2, Alpha-fetoprotein (Rattus norvegicus) (UniProt P02773); assay: Relative binding affinity for Alphafetoprotein
T2 sequence (whole entry): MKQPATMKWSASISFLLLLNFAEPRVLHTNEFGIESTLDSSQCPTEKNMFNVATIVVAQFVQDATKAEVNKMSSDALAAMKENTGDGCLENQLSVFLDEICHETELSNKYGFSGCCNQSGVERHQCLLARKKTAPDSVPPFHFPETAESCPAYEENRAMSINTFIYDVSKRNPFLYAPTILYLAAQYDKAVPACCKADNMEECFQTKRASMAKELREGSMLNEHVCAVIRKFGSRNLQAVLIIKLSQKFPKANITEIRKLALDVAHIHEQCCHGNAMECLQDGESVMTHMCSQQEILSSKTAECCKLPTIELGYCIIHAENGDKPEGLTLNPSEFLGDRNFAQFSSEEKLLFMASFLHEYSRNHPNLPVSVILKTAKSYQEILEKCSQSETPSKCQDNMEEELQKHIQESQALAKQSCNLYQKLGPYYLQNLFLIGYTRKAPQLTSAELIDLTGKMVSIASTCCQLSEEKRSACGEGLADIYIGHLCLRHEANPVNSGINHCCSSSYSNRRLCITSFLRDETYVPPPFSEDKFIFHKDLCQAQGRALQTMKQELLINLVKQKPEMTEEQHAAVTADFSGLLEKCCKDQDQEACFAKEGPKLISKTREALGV

Rattus norvegicus [22] = assay: Tested in vivo for the biodistribution in rat thymus at 1 hour after intravenous dose of 50 microCi of drug in 10%ethanol saline; format: ADME, organism-based; procedure, shortened: as §3
Rattus norvegicus [23] = assay: Tested in vivo for the biodistribution in rat bone after 3 hours following an intravenous dose of 50 microCi of drug in 10%ethanol saline; format: ADME, organism-based, Bone element; procedure, shortened: as §1
Rattus norvegicus [24] = assay: Tested in vivo for the biodistribution in rat uterus/blood at 1 hour after intravenous dose of 50 microCi of drug in 10%ethanol saline; format: ADME, organism-based; procedure, shortened: as §2
Rattus norvegicus [25] = assay: Tested in vivo for the biodistribution in rat uterus at 1 hour after intravenous dose of 50 microCi of drug in 10%ethanol saline; format: ADME, organism-based; procedure, shortened: as §2
Rattus norvegicus [26] = assay: Tested in vivo for the biodistribution in rat fat at 1 hour after intravenous dose of 50 microCi of the drug and 15 ug of estradiol; format: ADME, organism-based, Adipose tissue
Rattus norvegicus [27] = assay: Tested in vivo for the biodistribution in rat uterus/muscle at 1 hour after intravenous dose of 50 microCi of the drug and 15 ug of estradiol; format: ADME, organism-based, Muscle tissue; procedure, shortened: as §2
Rattus norvegicus [28] = assay: Tested in vivo for the biodistribution in rat liver after 3 hours following an intravenous dose of 50 microCi of drug in 10%ethanol saline; format: ADME, organism-based; procedure, shortened: as §3
Rattus norvegicus [29] = assay: Tested in vivo for the biodistribution in rat uterus/muscle at 1 hour after intravenous dose of 50 microCi of drug in 10%ethanol saline; format: ADME, organism-based, Muscle tissue; procedure, shortened: as §2
Rattus norvegicus [30] = assay: Tested in vivo for the biodistribution in rat thymus after 3 hours following an intravenous dose of 50 microCi of drug in 10%ethanol saline; format: ADME, organism-based; procedure, shortened: as §3
Rattus norvegicus [31] = assay: Tested in vivo for the biodistribution in rat muscle at 1 hour after intravenous dose of 50 microCi of drug in 10%ethanol saline; format: ADME, organism-based, Muscle tissue; procedure, shortened: as §3
Rattus norvegicus [32] = assay: Tested in vivo for the biodistribution in rat muscle after 3 hours following an intravenous dose of 50 microCi of drug in 10%ethanol saline; format: ADME, organism-based, Muscle tissue; procedure, shortened: as §3
[33] = target: T3, Sex hormone-binding globulin (Homo sapiens) (UniProt P04278); assay: Relative binding affinity against sex steroid binding protein (SBP)
T3 sequence (whole entry): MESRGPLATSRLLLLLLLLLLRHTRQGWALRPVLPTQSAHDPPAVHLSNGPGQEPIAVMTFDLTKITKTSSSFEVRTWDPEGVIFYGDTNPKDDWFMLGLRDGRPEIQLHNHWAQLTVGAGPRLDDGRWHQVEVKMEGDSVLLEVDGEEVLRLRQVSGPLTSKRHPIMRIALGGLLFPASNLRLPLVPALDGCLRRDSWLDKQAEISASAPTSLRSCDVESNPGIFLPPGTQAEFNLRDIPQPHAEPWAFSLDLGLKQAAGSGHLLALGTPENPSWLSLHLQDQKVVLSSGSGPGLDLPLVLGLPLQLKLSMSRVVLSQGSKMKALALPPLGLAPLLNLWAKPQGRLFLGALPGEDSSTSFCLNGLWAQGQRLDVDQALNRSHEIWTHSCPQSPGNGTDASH

Rattus norvegicus [34] = assay: Tested in vivo for the biodistribution in rat muscle at 1 hour after intravenous dose of 50 microCi of the drug and 15 ug of estradiol; format: ADME, organism-based, Muscle tissue; procedure, shortened: as §3
Rattus norvegicus [35] = assay: Tested in vivo for the biodistribution in rat uterus/blood at 1 hour after intravenous dose of 50 microCi of the drug and 15 ug of estradiol; format: ADME, organism-based; procedure, shortened: as §2
Rattus norvegicus [36] = assay: Tested in vivo for the biodistribution in rat ovaries after 3 hours following an intravenous dose of 50 microCi of drug in 10%ethanol saline; format: ADME, organism-based, Female gonad; procedure, shortened: as §3
Rattus norvegicus [37] = assay: Tested in vivo for the biodistribution in blood of female rat at 1 hour after intravenous dose of 50 microCi of the drug and 15 u g of estradiol; format: ADME, organism-based
Rattus norvegicus [38] = assay: Tested in vivo for the biodistribution in rat uterus at 1 hour after intravenous dose of 50 microCi of the drug and 15 ug of estradiol; format: ADME, organism-based; procedure, shortened: as §2
Rattus norvegicus [39] = assay: as §4; format: ADME, organism-based, Adipose tissue; procedure, shortened: as §1

Structure (SMILES)	Injected (Rattus norvegicus [1]) [%]	Injected (Rattus norvegicus [2]) [%]	Injected (Rattus norvegicus [3]) [%]	Injected (Rattus norvegicus [4]) [%]	logP [5]	NSB [7]	Injected (Rattus norvegicus [8]) [%]	Injected (Rattus norvegicus [9]) [%]	Injected (Rattus norvegicus [10]) [%]	BSI [12]	Injected (Rattus norvegicus [13]) [%]	Injected (Rattus norvegicus [15]) [%]	Injected (Rattus norvegicus [16]) [%]	Injected (Rattus norvegicus [18]) [%]	Injected (Rattus norvegicus [19]) [%]	relative binding affinity (RBA) [21]	Injected (Rattus norvegicus [23]) [%]	Injected (Rattus norvegicus [26]) [%]	relative binding affinity (RBA) [33]	Injected (Rattus norvegicus [34]) [%]	other results
CO[C@H]1C[C@]2(C)[C@@H](O)[C@@H](F)C[C@H]2[C@@H]2CCc3cc(O)ccc3[C@H]21	0.516	43.47	0.429	2.466	2.35	0.39	47.73	0.946	1.178	34	0.148	0.417	4.813	0.117	1.397	0.062	0.646	0.338	0.087	0.149	Injected [6]: 0.402%; Injected (dose/g) (Rattus norvegicus [11]): 0.135%; Injected (dose/g) (Rattus norvegicus [14]): 0.604%; Injected (dose/g) (Rattus norvegicus [17]): 0.579%; Injected (dose/g) (Rattus norvegicus [20]): 0.515%; Injected (dose/g) (Rattus norvegicus [22]): 0.391%; Injected (dose/g) (Rattus norvegicus [24]): 41.7%; Injected (dose/g) (Rattus norvegicus [25]): 6.12%; Injected (dose/g) (Rattus norvegicus [27]): 4.49%; Injected (dose/g) (Rattus norvegicus [28]): 0.893%; Injected (dose/g) (Rattus norvegicus [29]): 25.57%; Injected (dose/g) (Rattus norvegicus [30]): 0.175%; Injected (dose/g) (Rattus norvegicus [31]): 0.251%; Injected (dose/g) (Rattus norvegicus [32]): 0.107%; Injected (dose/g) (Rattus norvegicus [35]): 3.73%; Injected (Rattus norvegicus [36]): 1.409%; Injected (Rattus norvegicus [37]): 0.184%; Injected (Rattus norvegicus [38]): 0.671%
C#C[C@]1(O)[C@@H](F)C[C@H]2[C@@H]3CCc4cc(O)ccc4[C@H]3[C@@H](OC)C[C@@]21C	1.538	129.8	0.973	5.2	2.87	0.67	32.76	1.961	3.244	116	0.284	1.661	12.99	0.101	3.708	< 0.01	2.007	0.679	0.037	0.525	Injected (Rattus norvegicus [11]): 0.44%; Injected (Rattus norvegicus [14]): 1.477%; Injected (Rattus norvegicus [17]): 1.038%; Injected (Rattus norvegicus [20]): 1.384%; Injected (Rattus norvegicus [22]): 0.852%; Injected (Rattus norvegicus [24]): 66.26%; Injected (Rattus norvegicus [25]): 18.26%; Injected (Rattus norvegicus [27]): 5.25%; Injected (Rattus norvegicus [28]): 2.129%; Injected (Rattus norvegicus [29]): 24.31%; Injected (Rattus norvegicus [30]): 0.454%; Injected (Rattus norvegicus [31]): 0.739%; Injected (Rattus norvegicus [32]): 0.389%; Injected (Rattus norvegicus [35]): 7.52%; Injected (Rattus norvegicus [36]): 3.51%; Injected (Rattus norvegicus [37]): 0.38%; Injected (Rattus norvegicus [39]): 0.858%; Injected (Rattus norvegicus [38]): 2.548%
